Rows were chosen to be rich in hits. Some 3.7% of all compounds tested hit in one or more screens of this group.
hERG protect = shields human hERG channel from block by proarrhythmic agents. 310,000 compounds, 0.51% hits. CHO-hERG, FluxOR thallium flux, dofetilide IC70 present. AID 1511. activation (rescue from dofetilide block), less the hit threshold, % at 10 µM;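 active means activation above the mean of controls blocked by dofetilide plus 5 SD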;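 further: thallium influx through hERG after potassium depolarization seen as dye fluorescence rise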
KCNQ1 block = human KCNQ1 channel inhibition | P51787 | CHO-K1 KCNQ1, FluxOR thallium flux fluorescence; stronger effect = higher value | B-score at 10 µM | 310,000 compounds, 1.3% hits;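 active means compounds whose thallium flux B-score, printed positive for inhibition, exceeds three library SD while starting fluorescence stays within three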;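 further: channel opened by potassium depolarization with thallium stimulus after 20 min compound exposure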
KCNK9 inh = blocks the human KCNK9 two-pore domain potassium channel. HEK293 KCNK9, FluxOR thallium flux fluorescence; stronger effect = lower value. 310,000 compounds, 1.2% hits. Q9NPC2. B-score at 10 µM;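 active means ratio B-score over 3 SD below the library mean, with starting fluorescence within 5 SD of its mean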;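 further: negative B-score means less thallium flux so channel inhibition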
Target sequence (Q9NPC2 whole entry, looked up, the tested form may be a part): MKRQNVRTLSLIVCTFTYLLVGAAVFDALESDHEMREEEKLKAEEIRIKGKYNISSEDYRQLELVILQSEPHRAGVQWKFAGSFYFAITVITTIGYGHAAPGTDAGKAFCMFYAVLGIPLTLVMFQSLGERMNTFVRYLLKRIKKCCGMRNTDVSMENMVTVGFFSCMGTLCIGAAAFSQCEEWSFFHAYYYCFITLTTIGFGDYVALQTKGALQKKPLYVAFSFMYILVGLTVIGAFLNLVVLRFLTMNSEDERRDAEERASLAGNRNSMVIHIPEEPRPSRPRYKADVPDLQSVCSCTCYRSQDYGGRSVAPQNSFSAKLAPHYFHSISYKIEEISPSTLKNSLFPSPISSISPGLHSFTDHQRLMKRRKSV
Kir21 block = blocks the mouse Kir2.1 inward-rectifier potassium channel | B-score at 10 µM | 310,000 compounds, 0.85% hits | HEK293-Kir2.1, FluxOR thallium flux fluorescence; stronger effect = lower value | AID 1672 | P35561;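 active means fluorescence ratio B-score at or below minus 3 SD of library scores, with starting-brightness B-score within 2 SD, cut at about -4.2 in these data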;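 further: channel flux triggered by added potassium and thallium sulfate stimulus; B-score of peak minus minimum fluorescence over baseline after thallium stimulus; more negative B-score means stronger Kir2.1 block with less thallium influx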
KCNK3 block = human KCNK3 channel inhibition, primary screen; CHO-KCNK3 thallium flux, FluxOR fluorescence; stronger effect = lower value; 340,000 compounds, 0.84% hits; B-score at 10 µM; AID 602410;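 active means B-score under library mean minus 4 SD, starting fluorescence ratio at most library mean plus 5 SD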;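 further: more negative B-score means stronger inhibition of thallium flux through KCNK3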
KCNQ1 pot = potentiators or activators of human KCNQ1 potassium channel; P51787; CHO-K1 KCNQ1, thallium flux FluxOR fluorescence; stronger effect = higher value; B-score at 10 µM; 310,000 compounds, 0.35% hits; AID 2648;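 active means fluorescence ratio B-score, a plate-corrected score, at least three library SD, with initial intensity B-score within 5 SD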
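Assay system: CHO-K1 cells stably expressing KCNQ1. Medium: assay buffer for compound exposure, DMSO matched across wells. Timing: 37 °C overnight plating, 90-min dark dye load, 20-min compound pretreatment. Signal: kinetic FluxOR fluorescence, 10 s baseline plus 110 s post-stimulus.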
Active calls of the source: *; i = inactive; / = no result given.

SMILES	hERG protect	KCNQ1 block	KCNK9 inh	Kir21 block	KCNK3 block	KCNQ1 pot
CN1CCN(C2Cc3ccc(F)cc3Sc3cc(F)c(Cl)cc32)CC1 (centres undefined)	-13.9	i	i	-0.02	i	i
O=C(Nc1ccc(Br)cc1)c1cccc(S(=O)(=O)Nc2ccccn2)c1	-7.5	i	i	1.13	i	i
O=C(Nc1ccccc1N1CCN(c2ccc(F)cc2)CC1)C12CC3CC(CC(C3)C1)C2	-9.1	i	-7.03*	-1.43	i	i
Cc1ccc(Nc2nnc(-c3ccc(N4CCOCC4)c([N+](=O)[O-])c3)c3ccccc23)cc1	-9.9	7*	i	-0.05	i	i
O=S(=O)(CCc1ccccc1)CS(=O)(=O)CCc1ccccc1	/	/	/	/	i	/
COc1cc(/C=C(\NC(C)=O)C(=O)Nc2ccc(NC(C)=O)cc2)ccc1OC(C)=O	-2.0	i	i	-0.6	i	i
COc1ccc(CN2CCC(C(=O)Nc3ccc(Oc4cccnc4)cc3)CC2)cc1	-11.9	i	i	-5.38*	i	i
CCn1c(SCc2ccc(C(=O)OC)o2)nc2sc3c(c2c1=O)CCCC3	-5.8	i	-7.86*	-0.66	i	i
COc1ccc(-c2sc(NC(C)=O)nc2-c2ccccc2)cc1	-7.6	i	i	0.95	i	i
COc1ccc(/C=C/C(=O)Nc2ccccc2C(=O)O)cc1	31.6*	i	i	0.28	i	i
CC1CCc2c(sc3nn[nH]c(=O)c23)C1 (centres undefined)	-9.8	i	i	0.01	i	i
Cc1nn(C)c(C(=O)NC(=S)Nc2ccccc2Br)c1Cl	16.9*	i	i	-0.23	i	22*
Cc1ccc(Sc2ncccc2COC(=O)Nc2c(C)cccc2C)cc1	-5.5	i	i	-4.6*	i	i
COC(=O)CNC(c1ccccc1)c1cc(Br)ccc1NS(=O)(=O)c1ccccc1 (centres undefined)	-7.4	i	-6.6*	-0.06	i	i
CCCOc1ccc(C(=O)Nn2c(C)nc3ccccc3c2=O)cc1	6.5*	i	i	0.67	i	i
CCOC(=O)N1CCN(C(=O)c2cn(CC)c3ccc(S(=O)(=O)N4CCCCC4)cc3c2=O)CC1	-10.1	i	i	-0.18	i	i
CC(C)c1ccccc1OCCCCN1CCCCC1	-5.7	i	i	-5.05*	i	i
Cc1ccccc1-c1nnn(Cc2cccc(S(=O)(=O)N3CCOCC3)c2)n1	/	/	/	/	-9.03*	/
Cn1nc(C(F)(F)F)c(CN2CC(C)(C)C2=O)c1N1CCOCC1	5.0*	i	i	-0.12	i	i
Cc1n[nH]c(=O)c2c(NC(=O)CSc3nn(-c4ccc(F)cc4)c(=S)s3)oc(C)c12	-16.3	6*	i	0.41	i	i
COc1ccc(NC(=O)CCC(=O)N2CCOCC2)c([N+](=O)[O-])c1	-6.3	i	i	1.5	i	i
CCCOc1cccc(-c2cc(C(=O)N/N=C/c3cccnc3)c3ccccc3n2)c1	-29.5	9*	i	0.09	i	i
COc1cccc(CNCc2ccc(OC)c3ccccc23)c1OC	-10.1	i	i	-1.07	i	i
C=CCNC(=O)C(C#N)c1nc2ccccc2nc1N1CCCCCC1 (centres undefined)	-11.5	6*	i	2.28	i	i
COc1ccc(OCC(=O)Nc2ccc3c(c2)nc(CCN2CCN(C)CC2)n3C)cc1	-6.8	i	i	0.76	i	i
SMILES	hERG protect	KCNQ1 block	KCNK9 inh	Kir21 block	KCNK3 block	KCNQ1 pot
NC(=O)NC(=O)COC(=O)c1ccc(Cl)c(S(=O)(=O)N(Cc2ccccc2)c2ccc(Cl)cc2)c1	-9.5	i	i	0.09	i	i
Nc1ncnc2c1ncn2[C@@H]1O[C@H](CNC(=O)[C@@H](N)Cc2ccc(C(F)(F)F)cc2)[C@@H](O)[C@H]1O	/	/	/	/	i	/
Cn1cnc2ncnc(Oc3ccc(Br)cc3)c21	/	/	/	/	i	/
CCOC(=O)Cc1csc(SCC(=O)Nc2cc(Cl)ccc2Oc2ccccc2)n1	-11.2	11*	i	-3.31	i	i
O=C(N1CCCCC1)N1CCN(S(=O)(=O)c2ccccc2)CC1	-5.4	i	i	0.79	i	i
COc1ccc(-n2cc(-c3ccc(C)cc3)[n+]3c2SCC3)cc1	-19.5	7*	i	-1.36	i	i
C=CCn1c(CSCc2ccc(Cl)cc2)nnc1SCC(=O)NCc1ccccc1	-9.5	i	i	-4.81*	i	i
CCN(CC)c1ccc2nc3c4ccccc4c(=O)cc-3oc2c1	-2.0	i	i	-0.63	/	i
COc1ccc(NC(=O)c2ccc(Br)o2)cc1	-12.6	i	i	-1.63	i	i
COc1ccc(-c2[nH]ncc2C=O)cc1OC	-3.8	i	i	-0.15	i	i
N#C/C(=C\c1ccc(O)c([N+](=O)[O-])c1)c1nc2ccccc2s1	-8.8	6*	i	0.72	i	i
CCOC(=O)C[C@H]1c2ccccc2S(=O)(=O)N1Cc1cc(OC)c(OC)c(OC)c1	-4.4	i	i	0.02	i	i
O=[N+]([O-])c1ccc(N/N=C\c2ccccc2OCc2ccccc2)cc1	-4.7	i	i	0	i	i
CC(C)OCCCn1c(=NC(=O)c2ccncc2)c(C#N)cc2c(=O)n3ccccc3nc21	-21.0	i	i	-0.29	i	i
O=C1Cc2ccccc2Sc2c(OCCN3CCCCC3)cccc21	-17.2	i	i	-7.73*	i	i
COc1ccc(NC(=O)COC(=O)c2ccc(S(=O)(=O)N(C)c3ccccc3OC)cc2)cc1	/	/	/	/	i	/
O=C(CSc1nc2ccccc2c(=O)n1CCCC(=O)N1CCCC1)NCc1ccco1	-10.5	i	i	0.51	i	i
CN(C(=O)COc1cc(=O)n(C)c2ccccc12)c1ccc(Cl)cc1	-11.6	i	i	-0.56	i	i
N#Cc1ccc(/C=N/NC(=O)c2cc(-c3cccs3)nc3ccccc23)cc1	-15.1	6*	i	0.1	i	i
COc1ccc(C(=O)/C=C/C(=O)N(CC(=O)NC2CCCCC2)CC2CCCO2)c(O)c1 (centres undefined)	-37.0	i	i	-5.34*	i	i
N#Cc1cc([N+](=O)[O-])ccc1NC(=O)COC(=O)CC1CCCC1	-11.4	i	i	-1.13	/	i
Cc1ccnc(SCC(=O)Nc2sccc2C#N)n1	-10.4	i	i	-1.94	i	i
CCCCCNCC(=O)Nc1cc(C(F)(F)F)ccc1OCCOC	-10.6	i	-8.47*	1.24	i	i
O=C(Nc1ccc(Nc2ccccc2)cc1)c1ccc(Cl)cc1	-2.4	i	i	0.66	i	i
COC(=O)c1ccccc1S(=O)(=O)N1CCn2cccc2C1C (centres undefined)	35.3*	i	i	-0.78	i	i

Compound activity as filed in PubChem.
